One data set deals with T1, human CYP1B1 (Homo sapiens, UniProt Q16678).
T1 sequence (Q16678 1-543): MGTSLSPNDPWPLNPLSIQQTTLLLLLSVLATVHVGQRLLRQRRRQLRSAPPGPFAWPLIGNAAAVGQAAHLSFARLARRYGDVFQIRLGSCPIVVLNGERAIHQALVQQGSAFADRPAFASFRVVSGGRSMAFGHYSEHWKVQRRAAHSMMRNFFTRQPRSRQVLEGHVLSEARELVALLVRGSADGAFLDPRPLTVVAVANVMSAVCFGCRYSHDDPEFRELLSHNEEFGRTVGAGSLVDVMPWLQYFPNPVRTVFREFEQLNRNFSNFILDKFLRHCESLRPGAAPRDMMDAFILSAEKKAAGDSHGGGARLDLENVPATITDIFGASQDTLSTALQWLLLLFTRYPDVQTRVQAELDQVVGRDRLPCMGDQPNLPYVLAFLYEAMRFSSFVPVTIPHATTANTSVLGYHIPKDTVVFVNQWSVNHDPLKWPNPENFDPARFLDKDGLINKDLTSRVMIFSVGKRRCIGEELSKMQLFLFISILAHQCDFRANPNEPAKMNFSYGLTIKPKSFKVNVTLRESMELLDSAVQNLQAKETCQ
Description: Oxidation of flavonoids by reconstituted purified CYP1B1, products by LC-MS/MS. The class given is in vitro ADME. The note with it: LC-MS/MS product detection.

Another data set concerns the target T2, human CYP2A13 (Homo sapiens, UniProt Q16696).
T2 sequence (Q16696 1-494): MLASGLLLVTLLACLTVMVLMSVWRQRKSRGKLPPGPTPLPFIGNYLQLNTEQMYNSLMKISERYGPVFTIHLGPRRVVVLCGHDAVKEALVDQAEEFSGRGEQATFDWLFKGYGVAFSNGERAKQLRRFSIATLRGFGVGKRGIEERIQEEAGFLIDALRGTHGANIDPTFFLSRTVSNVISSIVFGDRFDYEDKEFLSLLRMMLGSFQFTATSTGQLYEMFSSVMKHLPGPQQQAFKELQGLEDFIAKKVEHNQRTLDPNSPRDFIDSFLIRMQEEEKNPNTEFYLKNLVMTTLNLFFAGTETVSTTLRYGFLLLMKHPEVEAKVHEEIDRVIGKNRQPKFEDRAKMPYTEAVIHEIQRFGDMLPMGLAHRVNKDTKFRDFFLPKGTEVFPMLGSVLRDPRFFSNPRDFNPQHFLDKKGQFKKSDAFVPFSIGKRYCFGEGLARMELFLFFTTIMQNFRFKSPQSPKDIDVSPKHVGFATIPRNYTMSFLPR
Kind of data set: Oxidation of flavonoids by reconstituted purified CYP2A13, products by LC-MS/MS. The settings on record: LC-MS/MS product detection. The class given is in vitro ADME. The method in brief: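 Reconstituted system of purified E. coli-expressed human CYP2A13 (50 pmol), NADPH-P450 reductase (100 pmol), cytochrome b5 (100 pmol) and DLPC (50 μg). Flavonoid at 60 μM, 1 min preincubation, then NADPH-generating system added; 37 °C, 20 min. Stopped with ice-cold CH3CN, spun, supernatant run on positive-ESI LC-MS/MS. Products were identified from fragment ion spectra; rates were quantified with available standards, three separate determinations.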

Consider `COc1ccc(-c2cc(=O)c3c(O)cc(O)cc3o2)cc1OC` [3′4′diMe57diOHF, 3′,4′-dimethoxy-5,7-dihydroxyflavone], for which the “Extent of oxidation by CYP1B1 (in words)” value at human CYP1B1 was “only small amounts of products”. In addition, the “Extent of oxidation by CYP2A13 (in words)” value at human CYP2A13 was “only small amounts of products”.

On to `COc1ccc(-c2cc(=O)c3ccccc3o2)cc1OC` [3′4′diMeF, 3′,4′-Dimethoxyflavone], for which the “Extent of oxidation by CYP1B1 (in words)” value at human CYP1B1 was “good substrate”.

(Values after article PMC9896170 (Xenobiotica; the fate of foreign compounds in biological …, 2022).)
